According to article PMC3101112 (Cancer Management and Research, 2011):
pIC50: −log10 of the molar value. “And” between values parts separate entries of the source, which are not always exact repeats. Equal values may be shown once.

How the values were obtained:
EPHA5 = EPHA5 (Homo sapiens, UniProt P54756); test: Biochemical inhibition profile, EPHA5; details: read-out: Biochemical Inhibition Profile IC50, EPHA5
KDR = KDR (Homo sapiens, UniProt P35968); test: Biochemical inhibition profile, KDR; details: read-out: Biochemical Inhibition Profile IC50, KDR
Chain of KDR (P35968 20-1356): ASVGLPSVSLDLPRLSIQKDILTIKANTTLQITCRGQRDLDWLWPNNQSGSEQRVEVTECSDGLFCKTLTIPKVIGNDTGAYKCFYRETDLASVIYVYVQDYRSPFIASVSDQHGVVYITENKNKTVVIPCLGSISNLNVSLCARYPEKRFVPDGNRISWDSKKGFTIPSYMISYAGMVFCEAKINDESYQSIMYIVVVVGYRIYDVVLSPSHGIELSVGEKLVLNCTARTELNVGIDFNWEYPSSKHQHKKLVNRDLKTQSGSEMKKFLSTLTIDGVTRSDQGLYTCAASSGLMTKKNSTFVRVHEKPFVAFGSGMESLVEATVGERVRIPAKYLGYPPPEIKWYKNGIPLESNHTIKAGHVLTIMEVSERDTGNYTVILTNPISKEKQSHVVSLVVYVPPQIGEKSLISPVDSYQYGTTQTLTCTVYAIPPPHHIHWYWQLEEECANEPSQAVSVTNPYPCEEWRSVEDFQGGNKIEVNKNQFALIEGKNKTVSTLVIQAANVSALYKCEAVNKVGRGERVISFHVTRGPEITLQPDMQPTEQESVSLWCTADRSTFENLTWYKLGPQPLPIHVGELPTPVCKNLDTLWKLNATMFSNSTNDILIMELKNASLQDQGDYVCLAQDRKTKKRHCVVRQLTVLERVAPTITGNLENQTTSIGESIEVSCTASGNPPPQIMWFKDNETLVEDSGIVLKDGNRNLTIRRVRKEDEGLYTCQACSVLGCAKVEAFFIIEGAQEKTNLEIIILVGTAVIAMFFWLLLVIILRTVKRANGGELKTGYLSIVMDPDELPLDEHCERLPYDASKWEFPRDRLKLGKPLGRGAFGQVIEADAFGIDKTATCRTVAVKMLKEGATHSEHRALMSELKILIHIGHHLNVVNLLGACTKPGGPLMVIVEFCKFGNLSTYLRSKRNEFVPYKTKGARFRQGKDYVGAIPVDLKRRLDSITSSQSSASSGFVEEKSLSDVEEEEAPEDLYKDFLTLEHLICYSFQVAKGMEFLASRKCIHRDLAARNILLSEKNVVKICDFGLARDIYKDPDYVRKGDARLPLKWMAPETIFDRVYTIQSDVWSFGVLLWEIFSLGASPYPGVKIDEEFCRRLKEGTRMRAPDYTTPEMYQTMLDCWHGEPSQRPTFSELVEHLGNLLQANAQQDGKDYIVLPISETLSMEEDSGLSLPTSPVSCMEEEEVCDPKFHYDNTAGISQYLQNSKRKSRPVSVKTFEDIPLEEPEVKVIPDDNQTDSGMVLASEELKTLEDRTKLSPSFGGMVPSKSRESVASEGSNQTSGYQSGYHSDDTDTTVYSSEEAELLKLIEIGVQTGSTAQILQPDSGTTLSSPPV

VEGF-R1 = VEGF-R1 (Homo sapiens, UniProt P17948); test: Biochemical inhibition profile, VEGF-R1; details: read-out: Biochemical Inhibition Profile IC50, VEGF-R1
Chain of VEGF-R1 (P17948 27-1338): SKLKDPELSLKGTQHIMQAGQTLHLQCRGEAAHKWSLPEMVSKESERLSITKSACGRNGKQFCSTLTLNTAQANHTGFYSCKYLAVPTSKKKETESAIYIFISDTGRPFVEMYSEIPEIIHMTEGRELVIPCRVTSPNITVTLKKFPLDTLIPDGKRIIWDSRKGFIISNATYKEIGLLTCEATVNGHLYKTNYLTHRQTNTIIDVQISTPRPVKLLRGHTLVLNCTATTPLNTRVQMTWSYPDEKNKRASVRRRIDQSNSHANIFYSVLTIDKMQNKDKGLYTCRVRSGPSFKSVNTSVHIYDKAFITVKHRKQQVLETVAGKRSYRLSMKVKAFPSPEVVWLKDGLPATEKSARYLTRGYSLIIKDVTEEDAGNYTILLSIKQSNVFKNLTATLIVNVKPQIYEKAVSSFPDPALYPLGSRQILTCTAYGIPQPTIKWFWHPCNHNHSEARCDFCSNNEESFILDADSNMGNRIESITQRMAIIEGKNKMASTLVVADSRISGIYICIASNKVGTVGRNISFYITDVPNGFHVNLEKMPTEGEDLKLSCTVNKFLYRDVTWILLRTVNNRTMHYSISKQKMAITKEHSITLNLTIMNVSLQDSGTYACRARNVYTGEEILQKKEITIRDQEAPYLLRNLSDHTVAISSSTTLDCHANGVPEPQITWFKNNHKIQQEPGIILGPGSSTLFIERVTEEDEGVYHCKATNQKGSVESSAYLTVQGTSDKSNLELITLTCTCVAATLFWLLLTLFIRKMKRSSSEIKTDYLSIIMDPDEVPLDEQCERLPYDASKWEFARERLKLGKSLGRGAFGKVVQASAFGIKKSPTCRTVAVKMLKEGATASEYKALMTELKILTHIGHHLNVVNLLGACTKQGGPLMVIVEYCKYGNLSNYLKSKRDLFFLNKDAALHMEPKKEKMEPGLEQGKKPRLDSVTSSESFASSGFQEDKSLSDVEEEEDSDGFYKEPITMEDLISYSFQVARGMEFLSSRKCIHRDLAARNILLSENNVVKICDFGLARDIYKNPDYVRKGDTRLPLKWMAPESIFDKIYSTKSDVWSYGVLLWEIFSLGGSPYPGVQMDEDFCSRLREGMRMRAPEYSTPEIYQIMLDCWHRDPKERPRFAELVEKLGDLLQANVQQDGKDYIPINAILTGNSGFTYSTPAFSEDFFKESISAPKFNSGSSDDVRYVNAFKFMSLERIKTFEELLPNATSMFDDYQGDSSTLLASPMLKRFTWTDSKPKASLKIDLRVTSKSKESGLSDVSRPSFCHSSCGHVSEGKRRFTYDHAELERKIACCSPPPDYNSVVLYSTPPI

EPHB2 = EPHB2 (Homo sapiens, UniProt P29323); test: Biochemical inhibition profile, EPHB2; details: read-out: Biochemical Inhibition Profile IC50, EPHB2
Chain of EPHB2 (P29323 19-1055): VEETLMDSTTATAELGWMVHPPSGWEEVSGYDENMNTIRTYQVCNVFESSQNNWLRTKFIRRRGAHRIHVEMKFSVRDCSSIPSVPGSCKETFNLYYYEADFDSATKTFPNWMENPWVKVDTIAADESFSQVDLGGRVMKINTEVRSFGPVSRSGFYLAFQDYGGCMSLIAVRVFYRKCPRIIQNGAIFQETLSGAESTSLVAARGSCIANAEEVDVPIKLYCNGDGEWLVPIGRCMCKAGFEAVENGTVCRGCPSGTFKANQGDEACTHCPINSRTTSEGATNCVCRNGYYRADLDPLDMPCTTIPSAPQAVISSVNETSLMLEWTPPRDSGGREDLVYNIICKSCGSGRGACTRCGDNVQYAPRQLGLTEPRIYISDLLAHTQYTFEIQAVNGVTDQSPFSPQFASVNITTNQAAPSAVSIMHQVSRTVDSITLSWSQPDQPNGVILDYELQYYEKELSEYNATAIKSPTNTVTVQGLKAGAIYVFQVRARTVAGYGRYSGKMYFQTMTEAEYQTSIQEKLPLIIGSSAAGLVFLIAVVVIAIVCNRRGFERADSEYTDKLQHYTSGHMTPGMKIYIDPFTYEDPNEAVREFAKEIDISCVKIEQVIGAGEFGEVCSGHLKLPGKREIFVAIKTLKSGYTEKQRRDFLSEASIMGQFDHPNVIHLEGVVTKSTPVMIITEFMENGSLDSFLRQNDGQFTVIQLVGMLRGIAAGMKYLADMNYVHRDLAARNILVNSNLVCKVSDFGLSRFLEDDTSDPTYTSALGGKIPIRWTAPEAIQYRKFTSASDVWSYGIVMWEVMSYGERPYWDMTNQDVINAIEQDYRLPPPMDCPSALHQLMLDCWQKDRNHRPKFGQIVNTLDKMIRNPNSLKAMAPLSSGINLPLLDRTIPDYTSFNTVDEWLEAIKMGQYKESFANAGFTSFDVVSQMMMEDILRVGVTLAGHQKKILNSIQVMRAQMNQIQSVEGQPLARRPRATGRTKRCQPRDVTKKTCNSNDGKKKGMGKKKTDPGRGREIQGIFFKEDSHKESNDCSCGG

RAF = test: Biochemical inhibition profile, RAF; set-up: species or system Human; details: read-out: Biochemical Inhibition Profile IC50, RAF
pERK T202Y204 in HUVEC = test: Cell-based target inhibition assay, HUVEC, VEGF, pERK; set-up: species or system human; details: read-out: Cell-Based Target Inhibition Assays IC50, pERK T202Y204, activator VEGF
[1] = system: pERK T202Y204 in HUVEC (with BSA); test: Cell-based target inhibition assay, HUVEC, VEGF, pERK with BSA; set-up: species or system human; details: read-out: Cell-Based Target Inhibition Assays IC50, pERK T202Y204 (with BSA), activator VEGF, with BSA
[2] = Plasma pharmacokinetics in patients with relapsed AML; format: in vivo, human
Outline: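 Relapsed AML patients got 50 mg test compound orally after an ~8 h fast, without the probe cocktail. Plasma was sampled over 48 h after a single dose and over 12 h after one week of once-daily dosing. Tmax, Cmax, AUC and oral clearance came from noncompartmental analysis.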

[3] = system: CYP3A4, CYP2D6, and CYP2C9; test: Drug-drug interaction cocktail; format: in vivo, human; details: AML patients, cocktail before and after multiple doses of 50 mg/day
Outline: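 The probe cocktail was midazolam 0.2 mg (CYP3A4), dextromethorphan 30 mg (CYP2D6) and tolbutamide 500 mg (CYP2C9), given after a two-hour fast. It was dosed ~7 days before the single test-compound dose and again after two or four weeks of daily 50 mg oral test compound. Probe plasma concentration–time profiles were compared before and after treatment.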

[4] = system: pFLT3, pcKIT, pS6 in AML blasts; test: Flow cytometry of phosphoproteins in AML blasts of patients; format: in vivo, human; details: after multiple dosing 50 mg/day; at least three patients (B, C, and E)
Outline: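 Patient blood or marrow samples reached a central lab within 48 h. […] Peripheral CD34+CD11− cells were gated on a 3-laser FACSCanto II. Sampling was predose, day 1, 8, 15 and end of study. Read-out was MEFL.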

AML blasts = test: Antileukemia response assessment in patients; format: in vivo, human
Outline: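 Response was judged by WHO criteria on bone marrow aspirates taken at baseline and after four weeks of daily oral dosing (two weeks after amendment). Peripheral blast counts were taken daily during the multidose visit. A sustained fall in peripheral blast counts lasting longer than four weeks also counted as a pharmacodynamic response.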

[5] = system: MV4-11 cells containing the FLT3-ITD mutation; details: animals; cited from earlier work
[6] = AML patients, single and multiple oral doses 50 mg
[7] = Visit 0, single oral dose 50 mg, Max of N 5
[8] = Visit 0, single oral dose 50 mg, Min of N 5
[9] = Visit 0, single oral dose 50 mg, individual subjects (AML patients)
[10] = Visit 1, multiple oral doses 50 mg once daily, Max of N 5
[11] = Visit 1, multiple oral doses 50 mg once daily, Min of N 5
[12] = Visit 2, after multiple oral doses 50 mg, Max of N 2
[13] = Visit 2, after multiple oral doses 50 mg, Min of N 2

Chain of EPHA5 (P54756 25-1037): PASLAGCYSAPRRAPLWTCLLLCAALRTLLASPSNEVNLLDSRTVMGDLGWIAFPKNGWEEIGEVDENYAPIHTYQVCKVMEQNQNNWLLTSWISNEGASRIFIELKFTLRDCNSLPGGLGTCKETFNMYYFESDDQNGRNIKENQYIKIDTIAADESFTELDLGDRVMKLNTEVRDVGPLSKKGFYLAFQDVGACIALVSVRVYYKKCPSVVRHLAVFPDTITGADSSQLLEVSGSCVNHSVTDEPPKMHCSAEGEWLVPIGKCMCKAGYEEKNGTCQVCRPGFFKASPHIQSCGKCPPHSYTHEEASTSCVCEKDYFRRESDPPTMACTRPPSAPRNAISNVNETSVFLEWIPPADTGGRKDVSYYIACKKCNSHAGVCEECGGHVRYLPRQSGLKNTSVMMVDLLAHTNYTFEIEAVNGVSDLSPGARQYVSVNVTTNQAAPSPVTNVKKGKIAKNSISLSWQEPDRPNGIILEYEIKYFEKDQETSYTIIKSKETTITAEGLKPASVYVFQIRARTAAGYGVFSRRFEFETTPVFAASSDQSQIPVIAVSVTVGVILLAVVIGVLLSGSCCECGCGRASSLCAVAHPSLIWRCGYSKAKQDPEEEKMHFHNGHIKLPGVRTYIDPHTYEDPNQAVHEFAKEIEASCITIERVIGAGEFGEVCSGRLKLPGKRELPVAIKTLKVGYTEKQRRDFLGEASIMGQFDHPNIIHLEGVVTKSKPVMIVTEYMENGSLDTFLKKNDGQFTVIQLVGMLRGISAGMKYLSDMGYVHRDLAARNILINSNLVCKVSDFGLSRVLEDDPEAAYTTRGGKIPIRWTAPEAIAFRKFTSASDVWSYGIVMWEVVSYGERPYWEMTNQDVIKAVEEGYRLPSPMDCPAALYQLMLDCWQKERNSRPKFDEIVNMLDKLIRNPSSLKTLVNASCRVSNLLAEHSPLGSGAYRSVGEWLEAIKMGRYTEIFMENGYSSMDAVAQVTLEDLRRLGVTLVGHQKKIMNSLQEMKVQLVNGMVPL

Cc1cc(-c2ccn3c(-c4ccc(CC(=O)Nc5cccc(C(F)(F)F)c5)c(F)c4)cnc3c2)ccn1 [LY2457546]
pIC50 (EPHA5): 7.97 | pIC50 (KDR): 7.55 | pIC50 (VEGF-R1): 7.51 | pIC50 (EPHB2): 7.34 | pIC50 (RAF): 6.58 | pIC50 (pERK T202Y204 in HUVEC): 8.69 | pIC50 [1]: 7.38 | Elimination within 24 hours ([2]; AML patients, 50 mg/day orally): virtually no elimination | Accumulation in plasma [2, 6]: Extensive accumulation | Terminal elimination half-life [2, 6]: no terminal elimination half-life could be defined | AUC0_24, Max [2, 7]: 41500 ng·h/mL | AUClast, Max [2, 7]: 79200 ng·h/mL | Clast, Max [2, 7]: 1354.06 ng/mL | Cmax, Max [2, 7]: 2406.55 ng/mL | Tlast, Max [2, 7]: 48 h | Tmax, Max [2, 7]: 48 h | AUC0_24, Min [2, 8]: 1850 ng·h/mL | AUClast, Min [2, 8]: 1850 ng·h/mL | Clast, Min [2, 8]: 78.459 ng/mL | Cmax, Min [2, 8]: 105.113 ng/mL | Tlast, Min [2, 8]: 24 h | Tmax, Min [2, 8]: 2 h | AUC0_24 [2, 9]: 2520 ng·h/mL and 8930 ng·h/mL and 41500 ng·h/mL and 1850 ng·h/mL and 3420 ng·h/mL | AUClast [2, 9]: 6030 ng·h/mL and 16100 ng·h/mL and 79200 ng·h/mL and 1850 ng·h/mL and 3420 ng·h/mL | Clast [2, 9]: 154.876 ng/mL and 302.003 ng/mL and 1354.06 ng/mL and 105.113 ng/mL and 78.459 ng/mL | Cmax [2, 9]: 154.876 ng/mL and 604.581 ng/mL and 2406.55 ng/mL and 105.113 ng/mL and 394.238 ng/mL | Tlast [2, 9]: 48 h and 24 h | Tmax [2, 9]: 48 h and 2 h and 4 h and 24 h | AUC0_24, Max ([2]; Visit 1, multiple oral doses 50 mg once daily, Max of N 3): 69100 ng·h/mL | AUClast, Max [2, 10]: 69200 ng·h/mL | Clast, Max [2, 10]: 2830.537 ng/mL | Cmax, Max [2, 10]: 3812.913 ng/mL | Tlast, Max [2, 10]: 48 h | Tmax, Max [2, 10]: 8 h | AUC0_24, Min ([2]; Visit 1, multiple oral doses 50 mg once daily, Min of N 3): 2320 ng·h/mL | AUClast, Min [2, 11]: 3610 ng·h/mL | Clast, Min [2, 11]: 28.097 ng/mL | Cmax, Min [2, 11]: 123.44 ng/mL | Tlast, Min [2, 11]: 8 h | Tmax, Min [2, 11]: 0 h | AUC0_24, Max [2, 12]: 41500 ng·h/mL | AUClast, Max [2, 12]: 93400 ng·h/mL | Clast, Max [2, 12]: 2190.006 ng/mL | Cmax, Max [2, 12]: 2190.006 ng/mL | Tlast, Max [2, 12]: 48 h | Tmax, Max [2, 12]: 48 h | AUC0_24, Min [2, 13]: 18500 ng·h/mL | AUClast, Min [2, 13]: 38400 ng·h/mL | Clast, Min [2, 13]: 708.777 ng/mL | Cmax, Min [2, 13]: 1087.972 ng/mL | Tlast, Min [2, 13]: 48 h | Tmax, Min [2, 13]: 0 h | Drug-drug interactions with midazolam, tolbutamide, and dextromethorphan [3]: No consistent drug–drug interactions | Expression of pFLT3 and pcKIT [4]: reduced expression | Antileukemia response (AML blasts; five treated patients, 50 mg/day): No medically relevant responses | Leukocyte and blast cell counts (AML blasts; one of the five patients (B), through day 10): significant but transient decrease | Potency relative to sunitinib in controlling leukemia growth [5]: 10 fold
